The subject of series [1] is Canis familiaris. Kind of series: Effect on ventricular effective refractory period, after intravenous administration in open-chest anesthetized dogs at dose of 5.0 mg/kg. It counts as functional, Canis lupus familiaris, Cardiac ventricle. The method, boiled down: (§1)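 Mongrel dogs, pentobarbital-anesthetized (30 mg/kg iv plus 5 mg/kg per h), open chest. Compound given iv. Atrial and ventricular effective refractory periods and conduction times measured during pacing at 300 ms, along with heart rate and mean arterial pressure. Two doses per compound, chosen from dose-response runs. Values are % change from predrug, mean ± SE.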

Series [2] has as its system Canis familiaris. Kind of series: Effect on mean arterial pressure, after intravenous administration in open-chest anesthetized dogs at dose of 5.0 mg/kg. It counts as functional, Canis lupus familiaris, Artery.
Series [3] relates to Canis familiaris. Description: Effect on atrial conduction time, after intravenous administration in open-chest anesthetized dogs at dose of 5.0 mg/kg. It counts as functional, Canis lupus familiaris, Cardiac atrium.
Series [4] deals with Canis familiaris. Kind of series: Effect on atrial effective refractory period, after intravenous administration in open-chest anesthetized dogs at dose of 1.0 mg/kg. It counts as functional, Canis lupus familiaris, Cardiac atrium.
The test system of series [5] is Canis familiaris. Description: Effect on ventricular effective refractory period, after intravenous administration in open-chest anesthetized dogs at dose of 1.0 mg/kg. It counts as functional, Canis lupus familiaris, Cardiac ventricle. In outline:
as §1

For series [6], the system named is Canis familiaris. Kind of series: Effect on heart rate, after intravenous administration in open-chest anesthetized dogs at dose of 5.0 mg/kg. It counts as functional, Canis lupus familiaris.
A short description of series [7]: Maximum rate of depolarization of the upstroke of the action potential at 3 uM concentration. Further details: unit not given beside the values. In outline: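 Purkinje fiber bundles from pentobarbital-anesthetized mongrel dogs, superfused at 37.5-38.0 °C with Tyrode's solution (95% O2-5% CO2, pH 7.3-7.4). Stimulation with 2.0 ms square pulses at 2× threshold. Fibers equilibrated at least 1 h before drug. Action potentials recorded at four to six sites, control vs drug, and averaged per fiber.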

Series [8] concerns Canis familiaris. Description: Effect on ventricular conduction time, after intravenous administration in open-chest anesthetized dogs at dose of 1.0 mg/kg. It counts as functional, Canis lupus familiaris, Cardiac ventricle.
Series [9] has as its system Canis familiaris. Description: Effect on atrial conduction time, after intravenous administration in open-chest anesthetized dogs at dose of 1.0 mg/kg. It counts as functional, Canis lupus familiaris, Cardiac atrium.
Series [10] relates to Canis familiaris. Description: Effect on ventricular conduction time, after intravenous administration in open-chest anesthetized dogs at dose of 5.0 mg/kg. It counts as functional, Canis lupus familiaris, Cardiac ventricle.
Series [11] concerns Canis familiaris. Kind of series: Effect on mean arterial pressure, after intravenous administration in open-chest anesthetized dogs at dose of 1.0 mg/kg. It counts as functional, Canis lupus familiaris, Artery.
The species entered for series [12] is Canis familiaris. Description: Effect on the transmembrane potential of dog Purkinje fibers paced at a basic cycle length of stimulation of 300 ms, repolarization time to -60 mV at 3 uM concentration. It counts as functional. The settings on record: Canis lupus familiaris, Purkinje fiber. The method, boiled down:
(§2)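 Purkinje fiber bundles were taken from pentobarbital-anesthetized mongrel dogs. They were superfused at 37.5-38.0 °C with Tyrode's (mM: NaCl 138, KCl 4, CaCl2 2, NaHCO3 24, MgCl2 0.5, Na2HPO4 1.8, dextrose 5) gassed with 95% O2-5% CO2, pH 7.3-7.4. Stimulation used 2.0 ms pulses at twice threshold. Fibers were equilibrated ≥1 h before drug. Action potentials were recorded at 4-6 sites and averaged per fiber.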

In series [13] the test system is Canis familiaris. Kind of series: Effect on heart rate, after intravenous administration in open-chest anesthetized dogs at dose of 1.0 mg/kg. It counts as functional, Canis lupus familiaris.
For series [14], the species on record is Canis familiaris. Description: Effect on the transmembrane potential of dog Purkinje fibers paced at a basic cycle length of stimulation of 1000 ms, repolarization time to -60 mV at 3 uM concentration. It counts as functional. The settings on record: Canis lupus familiaris, Purkinje fiber. In outline: as §2
Series [15] concerns Canis familiaris. Kind of series: Effect on atrial effective refractory period, after intravenous administration in open-chest anesthetized dogs at dose of 5.0 mg/kg. It counts as functional, Canis lupus familiaris, Cardiac atrium.
The species entered for series [16] is Canis familiaris. Description: Effect on the transmembrane potential of dog Purkinje fibers paced at a basic cycle length of stimulation of 300 ms, repolarization time to -60 mV. Particulars: Canis lupus familiaris; Purkinje fiber. It counts as functional. In outline: as §2
The species entered for series [17] is Canis familiaris. Description: Effect on the transmembrane potential of dog Purkinje fibers paced at a basic cycle length of stimulation of 1000 ms, repolarization time to -60 mV. It counts as functional. The settings on record: Canis lupus familiaris; Purkinje fiber. In outline: as §2
Series [18] has as its system Canis familiaris. Kind of series: Effect on trial effective refractory period, after intravenous administration in open-chest anesthetized dogs at dose of 0.5 mg/kg. It counts as functional, Canis lupus familiaris.
In series [19] the test system is Canis familiaris. Description: Effect on ventricular conduction time, after intravenous administration in open-chest anesthetized dogs at dose of 0.5 mg/kg. It counts as functional, Canis lupus familiaris, Cardiac ventricle.
For series [20], the system named is Canis familiaris. Kind of series: Effect on heart rate, after intravenous administration in open-chest anesthetized dogs at dose of 0.5 mg/kg. It counts as functional, Canis lupus familiaris.
Series [21] concerns Canis familiaris. Kind of series: Effect on atrial conduction time, after intravenous administration in open-chest anesthetized dogs at dose of 0.5 mg/kg. It counts as functional, Canis lupus familiaris, Cardiac atrium.
The test system of series [22] is Canis familiaris. Kind of series: Effect on heart rate, after intravenous administration in open-chest anesthetized dogs at dose of 0.05 mg/kg. It counts as functional, Canis lupus familiaris.
For series [23], the system named is Canis familiaris. Description: Effect on mean arterial pressure, after intravenous administration in open-chest anesthetized dogs at dose of 0.5 mg/kg. It counts as functional, Canis lupus familiaris, Artery.
Series [24] deals with Canis familiaris. Kind of series: Effect on ventricular conduction time, after intravenous administration in open-chest anesthetized dogs at dose of 0.05 mg/kg. It counts as functional, Canis lupus familiaris, Cardiac ventricle.
Series [25] deals with Canis familiaris. Description: Atrial conduction time, after intravenous administration in open-chest anesthetized dogs at dose of 0.05 mg/kg. It counts as functional, Canis lupus familiaris, Cardiac atrium.
For series [26], the species on record is Canis familiaris. Description: Effect on the transmembrane potential of dog Purkinje fibers paced at a basic cycle length of stimulation of 300 ms, repolarization time to -60 mV, at a concentration of 0.3 uM. It counts as functional. The settings on record: Canis lupus familiaris, Purkinje fiber. In outline:
as §2

Series [27] relates to Canis familiaris. Description: Effect on ventricular effective refractory period, after intravenous administration in open-chest anesthetized dogs at dose of 0.5 mg/kg. It counts as functional, Canis lupus familiaris, Cardiac ventricle.
Series [28] deals with Canis familiaris. Description: Effect on ventricular effective refractory period, after intravenous administration in open-chest anesthetized dogs at dose of 0.05 mg/kg. It counts as functional, Canis lupus familiaris, Cardiac ventricle.
Series [29] concerns Canis familiaris. Description: Atrial effective refractory period, after intravenous administration in open-chest anesthetized dogs at dose of 0.05 mg/kg. It counts as functional, Canis lupus familiaris, Cardiac atrium.
Series [30] relates to Canis familiaris. Description: Effect on mean arterial pressure, after intravenous administration in open-chest anesthetized dogs at dose of 0.05 mg/kg. It counts as functional, Canis lupus familiaris, Artery.

Where “and” joins values, the source holds several entries; their conditions need not be identical. Equal entries are not always repeated.

Experimental findings from ChEMBL document CHEMBL1125376, “Class III antiarrhythmic activity of novel substituted 4-[(methylsulfonyl)amino]benzamides and sulfonamides” (J Med Chem, 1992) are described below.

`CN(CCN(C)c1nc2ccccc2n1C)C(=O)c1ccc(NS(C)(=O)=O)cc1.Cl`: the Change is 24% in the series on Canis familiaris [1]; -1% with Canis familiaris [2]; -3% with Canis familiaris [3]; 18% with Canis familiaris [4]; 10% in the series on Canis familiaris [5]; -27% with Canis familiaris [6]. Also, the Change in the series on Canis familiaris [8] is -1%; in the series with Canis familiaris [9] it was -1%; with Canis familiaris [10] it was -6%; with Canis familiaris [11] it was 5%; with Canis familiaris [13], -6%; in the series on Canis familiaris [15] it was 44%. Besides, the Vmax in [7] is -5 and -3. Besides, the APD60 in the series filed under Canis familiaris [12] worked out at 17; in the series filed under Canis familiaris [14], 65.

For `CN(CCN(C)c1ccc2ccccc2n1)C(=O)c1ccc(NS(C)(=O)=O)cc1`, the APD60 in the series filed under Canis familiaris [16] turned out to be 17; in the series listed under Canis familiaris [17], 36.

As to `Cl.Cn1c(N2CCN(S(=O)(=O)c3ccc(NS(C)(=O)=O)cc3)CC2)nc2ccccc21`, the Change with Canis familiaris [1] is listed as 25%; with Canis familiaris [2] it was 3%; in the series with Canis familiaris [3], -3%; in the series with Canis familiaris [4], 22%; with Canis familiaris [5], 13%; with Canis familiaris [6], -37%. Moreover, the Change is -4% in the series with Canis familiaris [8]; 3% with Canis familiaris [9]; 2% with Canis familiaris [10]; 2% in the series with Canis familiaris [11]; -17% in the series on Canis familiaris [13]; 40% in the series with Canis familiaris [15]. The APD60 in the series filed under Canis familiaris [12] amounted to 36; in the series filed under Canis familiaris [14] it was 57.

In the case of `CNc1nc2ccccc2n1CCN(C)S(=O)(=O)c1ccc(NS(C)(=O)=O)cc1`, the values for the APD60 in the series listed under Canis familiaris [16] and in the series filed under Canis familiaris [17] were 28 and 47, respectively.

As to `CN(CCOc1ccc(NS(C)(=O)=O)cc1)CCc1ccc(NS(C)(=O)=O)cc1` [DOFETILIDE], the Change in the series with Canis familiaris [18] was 65%; in the series on Canis familiaris [19], -4%; in the series on Canis familiaris [20] it was -24%; in the series with Canis familiaris [21] it was -9%; in the series on Canis familiaris [22], -14%; in the series with Canis familiaris [23] it was -2%. In addition, the Change in the series on Canis familiaris [24] is reported as -4%; in the series on Canis familiaris [25], -4%; with Canis familiaris [27], 27%; in the series with Canis familiaris [28] it was 23%; in the series on Canis familiaris [29], 46%; in the series with Canis familiaris [30] it was 1%. Also, the APD60 was found to be 30 in the series filed under Canis familiaris [16], 42 in the series filed under Canis familiaris [26] and 67 in the series filed under Canis familiaris [17].

For `CS(=O)(=O)Nc1ccc(S(=O)(=O)NCCNc2ncccn2)cc1`, the values for the APD60 in the series listed under Canis familiaris [16] and in the series listed under Canis familiaris [17] were -4 and 24, respectively.

Regarding `CN(CCN(C)S(=O)(=O)c1ccc(NS(C)(=O)=O)cc1)c1ncc2ccccc2n1`, the results for the APD60 in the series filed under Canis familiaris [16] and in the series listed under Canis familiaris [17] were 18 and 29, respectively.
